sPLA2-III inh: Blocks human group III sPLA2 activity; Q9NZ20; QFRET BODIPY PC-A2 liposome hydrolysis, fluorescence; inhibition, % at 12.2 µM; actives 0.56% (n = 370,000); AID 743126;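 active = inhibition above mean plus 3 SD of compounds lying within the high and low control bounds, cut at about 19% in these data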;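 also: 0% = median of test compound wells and 100% = no enzyme DMSO wells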
PLCb3 inh: blocks human PLC-beta3 enzyme activity | AID 720704 | inhibition, % at 12.2 µM | Q01970 | Purified PLC-beta3, fluorogenic substrate, fluorescence | actives 0.18% (n = 370,000); in the data active = inhibition above about 11%;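 also: 0% = median of compound wells on plate and 100% = full blocker control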
Target sequence (Q01970 whole entry, looked up): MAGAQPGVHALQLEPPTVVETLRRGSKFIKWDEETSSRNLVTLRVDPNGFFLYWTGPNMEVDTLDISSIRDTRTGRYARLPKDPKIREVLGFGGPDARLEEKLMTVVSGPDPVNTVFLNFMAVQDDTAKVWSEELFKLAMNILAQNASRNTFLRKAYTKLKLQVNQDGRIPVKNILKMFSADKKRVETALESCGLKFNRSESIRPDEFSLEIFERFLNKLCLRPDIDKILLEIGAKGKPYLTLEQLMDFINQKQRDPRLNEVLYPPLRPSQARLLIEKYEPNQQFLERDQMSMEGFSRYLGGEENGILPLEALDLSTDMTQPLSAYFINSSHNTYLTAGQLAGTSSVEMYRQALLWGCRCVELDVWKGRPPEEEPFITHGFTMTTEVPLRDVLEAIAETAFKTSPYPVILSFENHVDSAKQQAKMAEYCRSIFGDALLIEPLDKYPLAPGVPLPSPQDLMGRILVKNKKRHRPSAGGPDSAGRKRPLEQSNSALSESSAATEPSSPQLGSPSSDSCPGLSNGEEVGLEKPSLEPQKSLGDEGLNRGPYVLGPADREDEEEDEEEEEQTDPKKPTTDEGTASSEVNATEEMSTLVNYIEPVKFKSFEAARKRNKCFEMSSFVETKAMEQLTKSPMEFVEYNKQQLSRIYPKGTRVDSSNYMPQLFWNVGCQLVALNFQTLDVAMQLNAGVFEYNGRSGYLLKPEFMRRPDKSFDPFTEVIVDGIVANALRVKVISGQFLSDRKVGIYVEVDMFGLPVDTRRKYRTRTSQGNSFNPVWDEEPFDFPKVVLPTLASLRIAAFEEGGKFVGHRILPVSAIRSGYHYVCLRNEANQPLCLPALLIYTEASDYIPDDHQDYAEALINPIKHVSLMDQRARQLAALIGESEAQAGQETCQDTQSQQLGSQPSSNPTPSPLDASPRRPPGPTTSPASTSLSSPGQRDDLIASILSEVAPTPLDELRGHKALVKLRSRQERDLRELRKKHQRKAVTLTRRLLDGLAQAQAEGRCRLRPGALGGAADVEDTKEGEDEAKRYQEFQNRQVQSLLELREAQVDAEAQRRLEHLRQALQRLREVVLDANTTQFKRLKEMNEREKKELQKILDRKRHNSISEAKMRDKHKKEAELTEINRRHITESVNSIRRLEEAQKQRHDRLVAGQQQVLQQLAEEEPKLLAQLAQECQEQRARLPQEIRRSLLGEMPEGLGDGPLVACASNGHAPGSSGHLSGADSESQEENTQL
TbMetRS inhib: Trypanosoma brucei MetRS inhibition; actives 0.4% (n = 360,000); inhibition, % at 11.9 µM; purified T. brucei MetRS, ATP depletion, Kinase-Glo luminescence;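 active = inhibition above a per-plate cutoff of the control wells' mean inhibition plus 3 SD, cut at about 5.5% in these data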;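 also: 0% = DMSO wells median and 100% = median of wells with control inhibitor compound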
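Test system – parasite MetRS enzyme · Reagent – substrates ATP, L-methionine and bulk Escherichia coli tRNA · Doses – 11.9 µM compound single dose, 0.9% DMSO · Times – 15 min enzyme-compound preincubation, 2 h reaction, 10 min detection, 25 °C · Signal – Kinase-Glo luminescence, ATP depletion format · Controls – DMSO-only wells as low control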
DAGLB inh: blocks human DAGLB lipase activity. inhibition, % at 5.17 µM. Q8NCG7. actives 0.059% (n = 340,000). HEK293T DAGLB membrane lysate, EnzChek fluorogenic substrate; in the data active = inhibition above about 34%;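 also: 0% = enzyme with vehicle and 100% = wells lacking enzyme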
PLC-gamma1 inh: blocks human PLC-gamma1 enzyme activity; purified PLC-gamma1, fluorogenic substrate, fluorescence; inhibition, % at 12.2 µM; actives 0.84% (n = 370,000)
PLCgamma1 ctr: inhibits human PLC-gamma1 in PLC-beta3 counter-screen; actives 3.1% (n = 3,300); purified PLC-gamma1, fluorogenic substrate, fluorescence; shares compounds with PLC-gamma1 inh; inhibition, % at 12.3 µM
PLCbeta3 conf: human PLC-beta3 inhibition, confirmation; inhibition, % at 12.3 µM; shares compounds with PLC-gamma1 inh; actives 1% (n = 3,300); purified PLC-beta3, fluorogenic substrate fluorescence; in the data active = inhibition above about 11%
* marks the source's active call; other numbers are inactive results; x = not tested or not shown; ! = not confirmed by another sample. An excerpt weighted towards active compounds, which were near 1.9% of everything screened. Rule as the data show it, unless noted: active = inhibition above about 9.5%; inactive = the rest.

SMILES	sPLA2-III inh	PLCb3 inh	TbMetRS inhib	DAGLB inh	PLC-gamma1 inh	PLCgamma1 ctr	PLCbeta3 conf
O=C(CSc1nc2ccccc2c(=O)n1-c1ccc(Cl)c(Cl)c1)Nc1ccc2c(c1)CCC2	7.5	3.5	0.5	x	11.3*	-7.0	-3.5
O=C1CNC(=S)N1C(CO)c1ccccc1 (stereo not given)	-20.2	-2.5	-0.6	-0.7	-5.2	x	x
CC(=O)CCN1CCSCCS1(=O)=O	-2.0	4.3	x	x	0.6	x	x
O=C(CN1CCN(S(=O)(=O)c2ccc(Br)cc2)CC1)Nc1ccc2c(c1)OCO2	-6.9	-0.2	-1.2	-1.3	10.0*	-3.4	-3.1
COC(=O)[C@]12C[C@H](CC(=O)NCCC(C)C)C(=O)N(CCC3=CCCCC3)C1=C[C@H](C1CCCC1)O[C@@H]2C	-9.7	2.2	x	x	-1.1	x	x
Cc1cc(NC(=O)COc2ccccc2C(N)=O)no1	10.6	4.3	0.3	0.5	9.5*	-1.1	3.9
Cc1ccc(NC(=S)NNc2ccc([N+](=O)[O-])cc2S(=O)(=O)Nc2ccccc2C(=O)O)cc1C	0.0	-5.8	-0.3	24.0	-1.2	x	x
O=C(NCc1ccccc1)[C@@H]1CCCN1C(=O)[C@H]1CCCN1C(=O)c1ccc(F)cc1F	0.0	5.5	x	x	2.8	x	x
COC(=O)[C@]12C[C@H](CC(=O)N3CCN(C(=O)C4CC4)CC3)C(=O)N(Cc3cccc4ccccc34)C1=C[C@H](COCc1ccccc1)O[C@@H]2C	-2.5	2.1	x	x	14.1*	-5.7	-2.6
Cc1ccc(C(=O)Nc2ccccc2C(=O)N2CCCCCC2)cc1	-2.1	8.2	-0.2	-2.5	10.1*	-8.5	-5.7
O=C(Cn1nnc(-c2ccccc2F)n1)Nc1ccc(Cl)c(Cl)c1	-1.2	1.4	x	x	1.2	x	x
COc1cccc2c1NC(C(=O)O)C1CC=CC21 (stereo not given)	x	x	-0.5	1.3	x	x	x
Cc1cccc2c1N(CCCOc1ccc(C(C)(C)C)cc1)C(=O)C2=O	x	x	0.0	14.8	x	x	x
Cc1ccc(Nc2nc(Nc3ccc(C)cc3)nc(SC3=NCCS3)n2)cc1	-2.3	2.4	-0.9	-3.3	15.5*	5.3	3.0
CCn1c2ccccc2c2cc(NC(=O)COC(=O)c3ccc(F)cc3Cl)ccc21	2.2	2.1	x	x	-1.0	x	x
O=C(Cn1c(NCCCO)nc2ccccc21)c1ccc([N+](=O)[O-])cc1	-26.5	-2.9	-0.1	1.0	2.1	x	x
CCOc1ccc(-n2c(SCC(=O)c3ccc4ccccc4c3)nnc2-c2ccco2)cc1	-11.6	-21.4	x	x	-9.1	x	x
O=C(O)c1cccc(NC(=S)NC(NC(=O)c2cccc([N+](=O)[O-])c2)C(Cl)(Cl)Cl)c1 (stereo not given)	-36.0	6.6	-0.4	3.8	10.9*	-6.0	-4.8
C[C@@H]1CCN(C2CC2)S(=O)(=O)c2ccc(N3CCC[C@H]3C)cc2O1	2.1	-0.6	x	x	-3.7	x	x
Cc1ccc(NC(=O)CSc2ccc(-c3ccccn3)nn2)cc1	-1.5	-3.5	-0.7	-3.6	0.0	x	x
Cc1nnc(C)n1N=Cc1ccc(Cl)c([N+](=O)[O-])c1	5.9	3.6	x	x	1.6	x	x
Cc1nc2ccccn2c1C(=O)NCc1ccc2c(c1)OCO2	-0.5	0.5	0.1	0.5	10.2*	-5.2	-2.3
CCn1nc(C)c(CN2CCN(Cc3ccsc3)C(CCO)C2)c1C (stereo not given)	-2.0	-2.8	1.9	0.7	10.0*	-0.5	1.1
O=S(=O)(c1ccc(NC(=S)N/N=C/c2ccc(O)c(O)c2)cc1)N1CCOCC1	-2.9	-23.3	1.4	9.2	-11.8	x	x
COc1cc(/C=N/NC(=O)c2cc[n+]([O-])cc2)ccc1O	14.0	10.3	-0.6	2.6	16.8*	2.9	1.8
SMILES	sPLA2-III inh	PLCb3 inh	TbMetRS inhib	DAGLB inh	PLC-gamma1 inh	PLCgamma1 ctr	PLCbeta3 conf
CCN(CC)C(=O)C1=C(C)N(CCCN2CCCC2=O)C(=O)C(CC(=O)NCCCCc2ccccc2)C1 (stereo not given)	1.1	9.0	-1.1	1.9	9.8*	-9.4	-3.6
O=C(NC(C(=O)c1ccccc1)n1cnccc1=O)c1ccccc1 (stereo not given)	2.9	3.3	-0.9	-6.9	11.1*	-2.2	2.8
O=C(NCc1ccc2c(c1)OCO2)C1COc2ccccc2O1 (stereo not given)	-2.4	4.9	-0.2	-2.0	10.8*	-5.3	-1.6
Cc1nnc(SCC(=O)NC2CCCc3ccccc32)n1-c1ccccc1 (stereo not given)	1.7	4.7	-0.3	1.1	11.1*	-5.9	-5.6
OC(COc1ccc(Br)cc1)Cn1ccnc1 (stereo not given)	6.0	-8.0	0.2	-0.6	0.5	x	x
COC(=O)[C@]12C[C@H](CC(=O)NCCCN3CCCC3=O)C(=O)N(Cc3ccc4c(c3)OCO4)C1=C[C@H](C(C)(C)C)O[C@@H]2C	-2.0	0.0	x	x	-0.6	x	x
COC(C(=O)NNS(=O)(=O)c1ccccc1[N+](=O)[O-])c1ccccc1 (stereo not given)	9.4	-3.8	-0.2	0.6	0.6	x	x
COC(=O)C1=C(C)N(Cc2ccc(C(F)(F)F)cc2)C(=NCc2ccc3c(c2)OCO3)NC1c1ccccc1C(F)(F)F (stereo not given)	-5.5	5.6	x	x	3.5	x	x
COC(=O)[C@]12C[C@H](CC(=O)NCC3CCCCC3)C(=O)N(Cc3ccco3)C1=C[C@H](C(C)C)O[C@@H]2C1CC1	-8.7	2.6	x	x	-0.5	x	x
Nn1c(SCC(=O)N2CCOCC2)nnc1-c1cc(-c2ccc(Cl)cc2)n[nH]1	-0.2	-0.6	x	x	2.8	x	x
O=C(CC1SC(=NC2CCCCC2)NC1=O)Nc1ccccc1 (stereo not given)	0.3	2.9	-0.6	-0.9	11.1*	-4.6	-23.6
Nc1[nH]c(C(=O)c2ccccc2)c(-c2ccncc2)c1C(=O)NC1CC1	4.7	2.1	-0.7	x	10.3*	-5.6	-2.7
CSc1cccc(NC(=S)NN/C(=N/S(=O)(=O)c2ccccc2)N2CCCC2)c1	-8.0	-0.8	x	x	-0.8	x	x
COc1cc(/C=N/NC(=O)[C@H](Cc2c[nH]c3ccccc23)NC(=O)OCC(C)C)cc([N+](=O)[O-])c1O	-44.3	7.8	0.0	18.5	13.6*	2.1	2.1
O=C(CC(=O)N/N=C/c1ccc(O)cc1)N/N=C/c1ccc(O)cc1	-6.4	-0.7	0.0	2.4	11.9*	-5.1	-1.8
COc1cccc(CN2C(=O)N(C(C)C)C(N(O)C(=O)NC(C)C)C2(C)C)c1OC (stereo not given)	8.8	14.7*	-1.0	-1.8	13.6*	3.6	4.5
CC(=O)N1CCC(N(C(=O)Nc2ccc(C)c(C)c2)C2CCCC2)CC1	10.3	11.7*	-0.9	0.9	3.6	-7.7	-12.7

High-throughput results as filed in PubChem.
